According to ChEMBL document CHEMBL1123505, “Synthesis, structure, and antitumor activity of N-salicyloyl-N'-(2-furylthiocarbonyl)hydrazine and its copper(II) complex” (1986):
Where “and” joins values, the source holds several entries; their conditions need not be identical. Equal entries are not always repeated.

What was measured:
Mus musculus [1] = test: Antitumor activity against fibrosarcoma infected mice at the dosage of 5 mg/kg (sc) and expressed as no. of mice injected; T/C= 6/6; type: functional, organism-based; parameters: dose 5 mg/kg
Mus musculus [2] = test: Antitumor activity expressed as %T/C was tested against fibrosarcoma at the dosage of 10 mg/Kg (sc); type: functional
How it was run: (§1)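 Fibrosarcoma: 4 × 10⁶ cells were given sc to C₃H/He mice, 25–30 g. A single ip or sc dose in 0.89% saline followed on day three, with saline-injected controls. Mean life span of nonsurvivors excludes mice surviving 6 months or more, which were counted as tumour-free. T/C% is treated mean survival, excluding tumour-free survivors, divided by untreated mean life span ×100.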

Mus musculus [3] = test: Antitumor activity expressed as %T/C was tested against fibrosarcoma at the dosage of 10 mg/Kg (ip); type: functional; how it was run: as §1
Mus musculus [4] = test: Antitumor activity expressed as average body weight change was tested against fibrosarcoma at the dosage of 50 mg/kg (ip); type: functional, organism-based; parameters: dose 50 mg/kg
How it was run: (§2)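 Fibrosarcoma-bearing C₃H/He mice (4 × 10⁶ cells sc) received a single ip or sc dose in 0.89% saline on day three after transplant; controls received saline. The day of injection was taken as day zero. Mice were weighed on alternate days up to 4 weeks. Values are average % weight change from the day of treatment to day 21.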

Mus musculus [5] = test: Antitumor activity expressed as mean life span of nonsurvivors in days (T/C) was tested against fibrosarcoma at the dosage of 10 mg/kg (sc); 41/28; type: functional, organism-based; parameters: dose 10 mg/kg; how it was run: as §1
Mus musculus [6] = test: Antitumor activity expressed as %T/C was tested against Dalton's lymphoma at the dosage of 2 mg/Kg (ip); type: functional
How it was run: (§3)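 Dalton's lymphoma: 2 × 10⁷ ascites cells were given ip to DbA mice, 18–20 g. A single ip dose in 0.89% saline followed on day two, with saline-injected controls. Mean life span was calculated excluding mice that survived 6 months or more. T/C% is the mean survival of treated mice, excluding tumour-free survivors, divided by the mean life span of untreated mice ×100.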

Mus musculus [7] = test: Antitumor activity expressed as the no. of mice surviving >6 months was tested against fibrosarcoma at the dosage of 50 mg/kg (ip); type: functional
How it was run: (§4)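 Fibrosarcoma was established by sc inoculation of 4 × 10⁶ cells in mice. On day 3 they received a single ip or sc injection of compound freshly suspended in 0.89% saline, with 5–10 mice per group. The count is of mice surviving 6 months or more after treatment, scored as tumor-free, with the percentage of the group also given.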

Mus musculus [8] = test: Antitumor activity expressed as %T/C was tested against fibrosarcoma at the dosage of 25 mg/Kg (ip); type: functional; how it was run: as §1
Mus musculus [9] = test: Antitumor activity against fibrosarcoma infected mice at the dosage of 25 mg/kg (sc) and expressed as no. of mice injected; T/C= 8/6; type: functional, organism-based; parameters: dose 25 mg/kg
Mus musculus [10] = test: Antitumor activity expressed as mean life span of nonsurvivors in days (T/C) was tested against fibrosarcoma at the dosage of 50 mg/kg (ip); 37/28; type: functional, organism-based; parameters: dose 50 mg/kg; how it was run: as §1
Mus musculus [11] = test: Antitumor activity expressed as mean life span of nonsurvivors in days (T/C) was tested against Dalton's lymphoma at the dosage of 2 mg/kg (ip); 24/23; type: functional, organism-based; parameters: dose 2 mg/kg; how it was run: as §3
Mus musculus [12] = test: Antitumor activity expressed as mean life span of nonsurvivors in days (T/C) was tested against fibrosarcoma at the dosage of 25 mg/kg (ip); 33/25; type: functional, organism-based; parameters: dose 25 mg/kg; how it was run: as §1
Mus musculus [13] = test: Antitumor activity against Dalton's lymphoma infected mice at the dosage of 25 mg/kg (ip) and expressed as no. of mice injected; T/C= 5/5; type: functional
Mus musculus [14] = test: Antitumor activity expressed as average body weight change was tested against fibrosarcoma at the dosage of 5 mg/kg (sc); type: functional; how it was run: as §2
Mus musculus [15] = test: Antitumor activity against Dalton's lymphoma infected mice at the dosage of 2 mg/kg (ip) and expressed as no. of mice injected; T/C= 5/5; type: functional
Mus musculus [16] = test: Antitumor activity against fibrosarcoma infected mice at the dosage of 10 mg/kg (sc) and expressed as no. of mice injected; T/C= 8/7; type: functional
Mus musculus [17] = test: Antitumor activity expressed as the no. of mice surviving >6 months was tested against fibrosarcoma at the dosage of 5 mg/kg (ip); type: functional; how it was run: as §4
Mus musculus [18] = test: Antitumor activity against Dalton's lymphoma infected mice at the dosage of 10 mg/kg (ip) and expressed as no. of mice injected; T/C= 5/5; type: functional
Mus musculus [19] = test: Antitumor activity expressed as %T/C was tested against fibrosarcoma at the dosage of 5 mg/Kg (sc); type: functional; how it was run: as §1
Mus musculus [20] = test: Antitumor activity expressed as the no. of mice surviving >6 months was tested against fibrosarcoma at the dosage of 25 mg/kg (ip); type: functional; how it was run: as §4
Mus musculus [21] = test: Antitumor activity against fibrosarcoma infected mice at the dosage of 10 mg/kg (ip) and expressed as no. of mice injected; T/C= 8/8; type: functional, organism-based; parameters: dose 10 mg/kg
Mus musculus [22] = test: Antitumor activity expressed as %T/C was tested against Dalton's lymphoma at the dosage of 25 mg/Kg (ip); type: functional; how it was run: as §3
Mus musculus [23] = test: Antitumor activity against fibrosarcoma infected mice at the dosage of 25 mg/kg (ip) and expressed as no. of mice injected; T/C= 7/7; type: functional, organism-based; parameters: dose 25 mg/kg
Mus musculus [24] = test: Antitumor activity expressed as average body weight change was tested against fibrosarcoma at the dosage of 25 mg/kg (sc); type: functional; how it was run: as §2
Mus musculus [25] = test: Antitumor activity expressed as mean life span of nonsurvivors in days (T/C) was tested against fibrosarcoma at the dosage of 10 mg/kg (ip); 35/27; type: functional, organism-based; parameters: dose 10 mg/kg; how it was run: as §1
Mus musculus [26] = test: Antitumor activity expressed as %T/C was tested against Dalton's lymphoma at the dosage of 10 mg/Kg (ip); type: functional; how it was run: as §3
Mus musculus [27] = test: Antitumor activity expressed as average body weight change was tested against fibrosarcoma at the dosage of 25 mg/kg (ip); type: functional, organism-based; parameters: dose 25 mg/kg; how it was run: as §2
Mus musculus [28] = test: Antitumor activity expressed as mean life span of nonsurvivors in days (T/C) was tested against fibrosarcoma at the dosage of 25 mg/kg (sc); 39/29; type: functional, organism-based; parameters: dose 25 mg/kg; how it was run: as §1
Mus musculus [29] = test: Antitumor activity expressed as mean life span of nonsurvivors in days (T/C) was tested against fibrosarcoma at the dosage of 5 mg/kg (ip); 34/26; type: functional, organism-based; parameters: dose 5 mg/kg; how it was run: as §1
Mus musculus [30] = test: Antitumor activity expressed as %T/C was tested against fibrosarcoma at the dosage of 5 mg/Kg (ip); type: functional; how it was run: as §1
Mus musculus [31] = test: Antitumor activity expressed as mean life span of nonsurvivors in days (T/C) was tested against Dalton's lymphoma at the dosage of 25 mg/kg (ip); 38/23; type: functional, organism-based; parameters: dose 25 mg/kg; how it was run: as §3
Mus musculus [32] = test: Antitumor activity expressed as %T/C was tested against fibrosarcoma at the dosage of 25 mg/Kg (sc); type: functional; how it was run: as §1
Mus musculus [33] = test: Antitumor activity against fibrosarcoma infected mice at the dosage of 50 mg/kg (ip) and expressed as no. of mice injected; T/C= 10/6; type: functional, organism-based; parameters: dose 50 mg/kg
Mus musculus [34] = test: Antitumor activity expressed as average body weight change was tested against fibrosarcoma at the dosage of 5 mg/kg (ip); type: functional, organism-based; parameters: dose 5 mg/kg; how it was run: as §2
Mus musculus [35] = test: Antitumor activity expressed as %T/C was tested against fibrosarcoma at the dosage of 50 mg/Kg (ip); type: functional; how it was run: as §1
Mus musculus [36] = test: Antitumor activity expressed as average body weight change was tested against fibrosarcoma at the dosage of 10 mg/kg (ip); type: functional, organism-based; parameters: dose 10 mg/kg; how it was run: as §2
Mus musculus [37] = test: Antitumor activity expressed as average body weight change was tested against fibrosarcoma at the dosage of 10 mg/kg (sc); type: functional; how it was run: as §2
Mus musculus [38] = test: Antitumor activity expressed as mean life span of nonsurvivors in days (T/C) was tested against Dalton's lymphoma at the dosage of 10 mg/kg (ip); 30/23; type: functional, organism-based; parameters: dose 10 mg/kg; how it was run: as §3
Mus musculus [39] = test: Antitumor activity expressed as mean life span of nonsurvivors in days (T/C) was tested against fibrosarcoma at the dosage of 5 mg/kg (sc); 30/27; type: functional, organism-based; parameters: dose 5 mg/kg; how it was run: as §1
Mus musculus [40] = test: Antitumor activity against fibrosarcoma infected mice at the dosage of 5 mg/kg (ip) and expressed as no. of mice injected; T/C= 8/8; type: functional, organism-based; parameters: dose 5 mg/kg

Question: With Copper(II) Complex as the substance, how does the T/C (Mus musculus [1]) read?
Answer: 6

Question: What about the T/C (Mus musculus [2]) of the same substance?
Answer: 146%

Question: And the T/C (Mus musculus [3])?
Answer: 130%

Question: What about the Average body weight change (Mus musculus [4]) of the same substance?
Answer: 8.51%

Question: What about the T/C (Mus musculus [5]) of the same substance?
Answer: 41 days

Question: What about the T/C (Mus musculus [6]) of the same substance?
Answer: 104%

Question: What about the No. of mice surviving >6 months (Mus musculus [7]) of the same substance?
Answer: 4

Question: And the T/C (Mus musculus [8])?
Answer: 132%

Question: What about the T/C (Mus musculus [9]) of the same substance?
Answer: 8

Question: What about the T/C (Mus musculus [10]) of the same substance?
Answer: 37 days

Question: What about the T/C (Mus musculus [11]) of the same substance?
Answer: 24 days

Question: What about the T/C (Mus musculus [12]) of the same substance?
Answer: 33 days

Question: What about the T/C (Mus musculus [13]) of the same substance?
Answer: 5

Question: And the Average body weight change (Mus musculus [14])?
Answer: 19.4%

Question: What about the T/C (Mus musculus [15]) of the same substance?
Answer: 5

Question: What about the T/C (Mus musculus [16]) of the same substance?
Answer: 8

Question: And the No. of mice surviving >6 months (Mus musculus [17])?
Answer: 2

Question: And the T/C (Mus musculus [18])?
Answer: 5

Question: What about the T/C (Mus musculus [19]) of the same substance?
Answer: 111%

Question: And the No. of mice surviving >6 months (Mus musculus [20])?
Answer: 3 and 6

Question: What about the T/C (Mus musculus [21]) of the same substance?
Answer: 8

Question: And the T/C (Mus musculus [22])?
Answer: 165%

Question: And the T/C (Mus musculus [23])?
Answer: 7

Question: What about the Average body weight change (Mus musculus [24]) of the same substance?
Answer: 5.51%

Question: And the T/C (Mus musculus [25])?
Answer: 35 days

Question: What about the T/C (Mus musculus [26]) of the same substance?
Answer: 130%

Question: What about the Average body weight change (Mus musculus [27]) of the same substance?
Answer: 12%

Question: What about the T/C (Mus musculus [28]) of the same substance?
Answer: 39 days

Question: What about the T/C (Mus musculus [29]) of the same substance?
Answer: 34 days

Question: What about the T/C (Mus musculus [30]) of the same substance?
Answer: 131%

Question: And the T/C (Mus musculus [31])?
Answer: 38 days

Question: What about the T/C (Mus musculus [32]) of the same substance?
Answer: 135%

Question: What about the T/C (Mus musculus [33]) of the same substance?
Answer: 10

Question: And the Average body weight change (Mus musculus [34])?
Answer: 15.5%

Question: What about the T/C (Mus musculus [35]) of the same substance?
Answer: 132%

Question: What about the Average body weight change (Mus musculus [36]) of the same substance?
Answer: 18.3%

Question: What about the Average body weight change (Mus musculus [37]) of the same substance?
Answer: 5.86%

Question: What about the T/C (Mus musculus [38]) of the same substance?
Answer: 30 days

Question: What about the T/C (Mus musculus [39]) of the same substance?
Answer: 30 days

Question: What about the T/C (Mus musculus [40]) of the same substance?
Answer: 8
